Results reported in ChEMBL document CHEMBL1255376, “Comparative surveillance study of telavancin activity against recently collected gram-positive clinical isolates from across the United States” (2008).
Converted amounts (≈) assume the structure as drawn.

Experiments:
Assay type in all cases: functional
Staphylococcus capitis [1] = test: Antibacterial activity against methicillin-resistant coagulase-negative Staphylococcus capitis clinical isolate by broth microdilution method
How it was run: (§1)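 MICs by CLSI broth microdilution in frozen trays pre-loaded with serial dilutions of each agent. Quality-control strains run in parallel: E. faecalis ATCC 29212 and ATCC 51299, S. aureus ATCC 29213, S. pneumoniae ATCC 49619. Comparator susceptibility categories follow CLSI breakpoints. Methicillin resistance in staphylococci assigned from the oxacillin MIC.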

Staphylococcus xylosus = test: Antibacterial activity against methicillin-resistant coagulase-negative Staphylococcus xylosus clinical isolate by broth microdilution method; how it was run: as §1
[2] = test system: Staphylococcus saprophyticus; test: Antibacterial activity against methicillin-resistant coagulase-negative Staphylococcus saprophyticus clinical isolate by broth microdilution method; how it was run: as §1
Streptococcus mitis = test: Antibacterial activity against Streptococcus mitis clinical isolate by broth microdilution method
How it was run: (§2)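 MIC by CLSI broth microdilution in frozen microtiter trays holding serial dilutions of each agent, prepared from standard laboratory powders. E. faecalis ATCC 29212 and ATCC 51299, S. aureus ATCC 29213 and S. pneumoniae ATCC 49619 run in parallel as quality-control strains. Comparator susceptibility interpreted with CLSI breakpoints.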

Streptococcus sp. [3] = test: Antibacterial activity against Streptococcus sp. clinical isolate by broth microdilution method
How it was run: (§3)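 MIC by CLSI broth microdilution in frozen microtiter trays holding serial dilutions of each agent, prepared from standard laboratory powders. Comparator susceptibility interpreted with CLSI breakpoints.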

[4] = test system: Staphylococcus saprophyticus; test: Antibacterial activity against methicillin-susceptible coagulase-negative Staphylococcus saprophyticus clinical isolate by broth microdilution method; how it was run: as §1
Staphylococcus aureus [5] = test: Antibacterial activity against methicillin-susceptible Staphylococcus aureus clinical isolate by broth microdilution method; how it was run: as §1
Streptococcus oralis = test: Antibacterial activity against Streptococcus oralis clinical isolate by broth microdilution method; how it was run: as §2
Staphylococcus [6] = test: Antibacterial activity against daptomycin-nonsusceptible coagulase-negative Staphylococcus isolate 1285835 by broth microdilution method; how it was run: as §2
[7] = Antibacterial activity against Streptococcus sp. Group G clinical isolate by broth microdilution method; how it was run: as §2
Staphylococcus hominis [8] = test: Antibacterial activity against methicillin-susceptible coagulase-negative Staphylococcus hominis clinical isolate by broth microdilution method; how it was run: as §1
Enterococcus faecium [9] = test: Antibacterial activity against vancomycin-resistant and teichoplanin-susceptible Enterococcus faecium clinical isolate by broth microdilution method; how it was run: as §1
Streptococcus sp. [10] = test: Antibacterial activity against Streptococcus sp. Group F clinical isolate by broth microdilution method; how it was run: as §3
[11] = test system: Staphylococcus haemolyticus; test: Antibacterial activity against methicillin-resistant coagulase-negative Staphylococcus haemolyticus clinical isolate by broth microdilution method; how it was run: as §1
[12] = test system: Staphylococcus haemolyticus; test: Antibacterial activity against methicillin-susceptible coagulase-negative Staphylococcus haemolyticus clinical isolate by broth microdilution method; how it was run: as §1
Enterococcus faecium [13] = test: Antibacterial activity against vancomycin- and teichoplanin-nonsusceptible Enterococcus faecium clinical isolate by broth microdilution method; how it was run: as §1
Mammaliicoccus sciuri = test: Antibacterial activity against methicillin-susceptible coagulase-negative Staphylococcus sciuri clinical isolate by broth microdilution method; how it was run: as §1
Streptococcus pneumoniae [14] = test: Antibacterial activity against penicillin resistant Streptococcus pneumoniae clinical isolate by broth microdilution method; how it was run: as §1
Staphylococcus aureus [15] = test: Antibacterial activity against methicillin-resistant Staphylococcus aureus clinical isolate by broth microdilution method; how it was run: as §1
Streptococcus sanguinis = test: Antibacterial activity against Streptococcus sanguinis clinical isolate by broth microdilution method; how it was run: as §2
[16] = Antibacterial activity against Streptococcus sp. Group C clinical isolate by broth microdilution method; how it was run: as §2
Streptococcus pneumoniae [17] = test: Antibacterial activity against penicillin intermediate Streptococcus pneumoniae clinical isolate by broth microdilution method; how it was run: as §1
[18] = test system: Streptococcus intermedius; test: Antibacterial activity against Streptococcus intermedius clinical isolate by broth microdilution method; how it was run: as §2
Streptococcus pneumoniae [19] = test: Antibacterial activity against penicillin susceptible Streptococcus pneumoniae clinical isolate by broth microdilution method; how it was run: as §1
Enterococcus faecalis [20] = test: Antibacterial activity against vancomycin- and teichoplanin-nonsusceptible Enterococcus faecalis clinical isolate by broth microdilution method; how it was run: as §1
Staphylococcus warneri [21] = test: Antibacterial activity against methicillin-susceptible coagulase-negative Staphylococcus warneri clinical isolate by broth microdilution method; how it was run: as §1
Staphylococcus [22] = test: Antibacterial activity against methicillin-resistant coagulase-negative unspeciated Staphylococcus clinical isolate by broth microdilution method; how it was run: as §1
Staphylococcus capitis [23] = test: Antibacterial activity against daptomycin-nonsusceptible Staphylococcus capitis isolate 1285355 by broth microdilution method; how it was run: as §2
[24] = test system: Staphylococcus epidermidis; test: Antibacterial activity against methicillin-susceptible coagulase-negative Staphylococcus epidermidis clinical isolate by broth microdilution method; how it was run: as §1
Staphylococcus warneri [25] = test: Antibacterial activity against methicillin-resistant coagulase-negative Staphylococcus warneri clinical isolate by broth microdilution method; how it was run: as §1
Staphylococcus capitis [26] = test: Antibacterial activity against methicillin-susceptible coagulase-negative Staphylococcus capitis clinical isolate by broth microdilution method; how it was run: as §1
[27] = test system: Streptococcus constellatus; test: Antibacterial activity against Streptococcus constellatus clinical isolate by broth microdilution method; how it was run: as §2
Staphylococcus aureus [28] = test: Antibacterial activity against vancomycin-, methicillin-resistant Staphylococcus aureus VRS3 by broth microdilution method
How it was run: (§4)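 VISA and VRSA strains from the NARSA repository were tested separately from the surveillance isolates. MICs by CLSI broth microdilution in frozen trays with serial dilutions. Quality-control strains run in parallel. Susceptibility categories follow CLSI breakpoints, and methicillin resistance was assigned from the oxacillin MIC.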

Enterococcus faecalis [29] = test: Antibacterial activity against vancomycin-resistant and teichoplanin-susceptible Enterococcus faecalis clinical isolate by broth microdilution method; how it was run: as §1
Staphylococcus aureus [30] = test: Antibacterial activity against methicillin-resistant Staphylococcus aureus
Streptococcus pyogenes = test: Antibacterial activity against Streptococcus pyogenes clinical isolate by broth microdilution method; how it was run: as §2
Staphylococcus aureus [31] = test: Antibacterial activity against vancomycin-intermediate methicillin-resistant Staphylococcus aureus NRS17 by broth microdilution method; how it was run: as §4
Staphylococcus hominis [32] = test: Antibacterial activity against methicillin-resistant coagulase-negative Staphylococcus hominis clinical isolate by broth microdilution method; how it was run: as §1
Staphylococcus [33] = test: Antibacterial activity against methicillin-susceptible coagulase-negative unspeciated Staphylococcus clinical isolate by broth microdilution method; how it was run: as §1

CN[C@H](CC(C)C)C(=O)N[C@H]1C(=O)N[C@@H](CC(N)=O)C(=O)N[C@H]2C(=O)N[C@H]3C(=O)N[C@H](C(=O)N[C@H](C(=O)O)c4cc(O)cc(O)c4-c4cc3ccc4O)[C@H](O)c3ccc(c(Cl)c3)Oc3cc2cc(c3O[C@@H]2O[C@H](CO)[C@@H](O)[C@H](O)[C@H]2O[C@H]2C[C@](C)(N)[C@H](O)[C@H](C)O2)Oc2ccc(cc2Cl)[C@H]1O [VANCOMYCIN] showed an MIC50 (Staphylococcus capitis [1]) of 2 µg/mL (≈ 1.38 µM), an MIC90 (Staphylococcus capitis [1]) of 2 µg/mL (≈ 1.38 µM) and an MIC50 (Staphylococcus xylosus) of 2 µg/mL (≈ 1.38 µM). The MIC90 (Staphylococcus xylosus) was 2 µg/mL (≈ 1.38 µM), the MIC50 [2] was 2 µg/mL (≈ 1.38 µM) and the MIC90 [2] was 2 µg/mL (≈ 1.38 µM). For the same compound, the MIC50 (Streptococcus mitis) was 0.5 µg/mL (≈ 0.345 µM), the MIC90 (Streptococcus mitis) was 0.5 µg/mL (≈ 0.345 µM) and the MIC50 (Streptococcus sp. [3]) was 0.5 µg/mL (≈ 0.345 µM). It also gave an MIC90 (Streptococcus sp. [3]) of 0.5 µg/mL (≈ 0.345 µM), an MIC50 [4] of 1 µg/mL (≈ 0.69 µM) and an MIC90 [4] of 2 µg/mL (≈ 1.38 µM). It also gave an MIC50 (Staphylococcus aureus [5]) of 1 µg/mL (≈ 0.69 µM), an MIC90 (Staphylococcus aureus [5]) of 1 µg/mL (≈ 0.69 µM) and an MIC50 (Streptococcus oralis) of 0.5 µg/mL (≈ 0.345 µM). The MIC90 (Streptococcus oralis) was 0.5 µg/mL (≈ 0.345 µM), the MIC (Staphylococcus [6]) was 2 µg/mL (≈ 1.38 µM) and the MIC [7] was 0.25 µg/mL (≈ 0.173 µM). For the same compound, the MIC50 [7] was 0.25 µg/mL (≈ 0.173 µM), the MIC90 [7] was 0.5 µg/mL (≈ 0.345 µM) and the MIC50 (Staphylococcus hominis [8]) was 1 µg/mL (≈ 0.69 µM). For the same compound, the MIC90 (Staphylococcus hominis [8]) was 2 µg/mL (≈ 1.38 µM), the MIC50 (Enterococcus faecium [9]) was 128 µg/mL (≈ 88.3 µM) and the MIC90 (Enterococcus faecium [9]) was 512 µg/mL (≈ 353 µM). It also gave an MIC (Streptococcus sp. [10]) of 0.25 µg/mL (≈ 0.173 µM), an MIC50 (Streptococcus sp. [10]) of 0.25 µg/mL (≈ 0.173 µM) and an MIC90 (Streptococcus sp. [10]) of 0.5 µg/mL (≈ 0.345 µM). The MIC50 [11] was 2 µg/mL (≈ 1.38 µM), the MIC90 [11] was 2 µg/mL (≈ 1.38 µM) and the MIC50 [12] was 1 µg/mL (≈ 0.69 µM). For the same compound, the MIC90 [12] was 2 µg/mL (≈ 1.38 µM), the MIC50 (Enterococcus faecium [13]) was 512 µg/mL (≈ 353 µM) and the MIC90 (Enterococcus faecium [13]) was 512 µg/mL (≈ 353 µM). The MIC50 (Mammaliicoccus sciuri) was 1 µg/mL (≈ 0.69 µM), the MIC90 (Mammaliicoccus sciuri) was 2 µg/mL (≈ 1.38 µM) and the MIC (Streptococcus pneumoniae [14]) was 0.25 µg/mL (≈ 0.173 µM). The MIC50 (Streptococcus pneumoniae [14]) was 0.25 µg/mL (≈ 0.173 µM), the MIC90 (Streptococcus pneumoniae [14]) was 0.5 µg/mL (≈ 0.345 µM) and the MIC50 (Staphylococcus aureus [15]) was 1 µg/mL (≈ 0.69 µM). For the same compound, the MIC90 (Staphylococcus aureus [15]) was 1 µg/mL (≈ 0.69 µM), the MIC50 (Streptococcus sanguinis) was 0.5 µg/mL (≈ 0.345 µM) and the MIC90 (Streptococcus sanguinis) was 0.5 µg/mL (≈ 0.345 µM). It also gave an MIC [16] of 0.25 µg/mL (≈ 0.173 µM), an MIC50 [16] of 0.25 µg/mL (≈ 0.173 µM) and an MIC90 [16] of 0.5 µg/mL (≈ 0.345 µM). For the same compound, the MIC (Streptococcus pneumoniae [17]) was 0.25 µg/mL (≈ 0.173 µM), the MIC50 (Streptococcus pneumoniae [17]) was 0.25 µg/mL (≈ 0.173 µM) and the MIC90 (Streptococcus pneumoniae [17]) was 0.5 µg/mL (≈ 0.345 µM). It also gave an MIC50 [18] of 0.5 µg/mL (≈ 0.345 µM), an MIC90 [18] of 0.5 µg/mL (≈ 0.345 µM) and an MIC50 (Streptococcus pneumoniae [19]) of 0.25 µg/mL (≈ 0.173 µM). The MIC90 (Streptococcus pneumoniae [19]) was 0.5 µg/mL (≈ 0.345 µM), the MIC50 (Enterococcus faecalis [20]) was 512 µg/mL (≈ 353 µM) and the MIC90 (Enterococcus faecalis [20]) was > 512 µg/mL. For the same compound, the MIC50 (Staphylococcus warneri [21]) was 1 µg/mL (≈ 0.69 µM), the MIC90 (Staphylococcus warneri [21]) was 2 µg/mL (≈ 1.38 µM) and the MIC50 (Staphylococcus [22]) was 2 µg/mL (≈ 1.38 µM). For the same compound, the MIC90 (Staphylococcus [22]) was 2 µg/mL (≈ 1.38 µM), the MIC (Staphylococcus capitis [23]) was 2 µg/mL (≈ 1.38 µM) and the MIC50 [24] was 1 µg/mL (≈ 0.69 µM). The MIC90 [24] was 2 µg/mL (≈ 1.38 µM), the MIC50 (Staphylococcus warneri [25]) was 2 µg/mL (≈ 1.38 µM) and the MIC90 (Staphylococcus warneri [25]) was 2 µg/mL (≈ 1.38 µM). The MIC50 (Staphylococcus capitis [26]) was 1 µg/mL (≈ 0.69 µM), the MIC90 (Staphylococcus capitis [26]) was 2 µg/mL (≈ 1.38 µM) and the MIC50 [27] was 0.5 µg/mL (≈ 0.345 µM). The MIC90 [27] was 0.5 µg/mL (≈ 0.345 µM), the MIC (Staphylococcus aureus [28]) was > 32 µg/mL and the MIC (Enterococcus faecalis [29]) was 32 µg/mL (≈ 22.1 µM). For the same compound, the MIC50 (Staphylococcus aureus [30]) was 0.69 µM (≈ 1 µg/mL), the MIC (Streptococcus pyogenes) was 0.25 µg/mL (≈ 0.173 µM) and the MIC50 (Streptococcus pyogenes) was 0.25 µg/mL (≈ 0.173 µM). It also gave an MIC90 (Streptococcus pyogenes) of 0.5 µg/mL (≈ 0.345 µM), an MIC (Staphylococcus aureus [31]) of 8 µg/mL (≈ 5.52 µM) and an MIC50 (Staphylococcus hominis [32]) of 2 µg/mL (≈ 1.38 µM). It also gave an MIC90 (Staphylococcus hominis [32]) of 2 µg/mL (≈ 1.38 µM), an MIC50 (Staphylococcus [33]) of 1 µg/mL (≈ 0.69 µM) and an MIC90 (Staphylococcus [33]) of 2 µg/mL (≈ 1.38 µM).
